Test [1] concerns Streptococcus pyogenes. Briefly: Antimicrobial activity against Streptococcus pyogenes 3 expressing mefA after 20 hrs by agar dilution method. In kind it is functional. An outline of the steps: (§1)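 Streptococci, H. influenzae and M. catarrhalis were precultured on blood agar plates. Suspensions of about 10⁶ CFU/ml were inoculated onto sensitivity disk agar supplemented with 5% horse blood and incubated at 37 °C for 20 h. MIC was read as the lowest drug concentration with no visible growth.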
Background: Agar dilution tests growth on a series of plates holding different concentrations.

For test [2], the system named is Haemophilus influenzae. Briefly: Antimicrobial activity against drug-susceptible Haemophilus influenzae 1 after 20 hrs by agar dilution method. In kind it is functional. An outline of the steps:
as §1

The test system of test [3] is Streptococcus pneumoniae. Briefly: Antimicrobial activity against drug-susceptible Streptococcus pneumoniae 3 after 20 hrs by agar dilution method. In kind it is functional. The settings on record: Streptococcus pneumoniae, 20 h; read-out: MIC. An outline of the steps:
as §1

Test [4] deals with Streptococcus pyogenes. Description: Antimicrobial activity against drug-susceptible Streptococcus pyogenes 1 after 20 hrs by agar dilution method. In kind it is functional. An outline of the steps:
as §1

Test [5] deals with Streptococcus pneumoniae. Briefly: Antimicrobial activity against Streptococcus pneumoniae 10 expressing mefA after 20 hrs by agar dilution method. Format: functional. An outline of the steps:
as §1

Test [6] has as its system Haemophilus influenzae. Briefly: Antimicrobial activity against drug-susceptible Haemophilus influenzae 2 after 20 hrs by agar dilution method. In kind it is functional. An outline of the steps:
as §1

Test [7] deals with Streptococcus pneumoniae. Briefly: Antimicrobial activity against Streptococcus pneumoniae 4 constitutively expressing ermB after 20 hrs by agar dilution method. Format: functional. Particulars: Streptococcus pneumoniae, 20 h; read-out: MIC. Summed up:
as §1

Test [8] has as its system Streptococcus pneumoniae. Briefly: Antimicrobial activity against Streptococcus pneumoniae 5 constitutively expressing ermB/mefA after 20 hrs by agar dilution method. Format: functional. Particulars: Streptococcus pneumoniae, 20 h; read-out: MIC. An outline of the steps: as §1
For test [9], the system named is Staphylococcus aureus. Description: Antimicrobial activity against drug-susceptible Staphylococcus aureus 2 after 20 hrs by agar dilution method. In kind it is functional. Summed up:
(§2)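 Agar dilution MIC. S. aureus seed culture was grown in sensitivity test broth. Cell suspension (about 10⁶ CFU/ml) was inoculated onto sensitivity disk agar with 5% horse blood and incubated at 37 °C for 20 h. MIC was the lowest drug concentration that prevented visible growth.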

Test [10] has as its system Staphylococcus aureus. Description: Antimicrobial activity against Staphylococcus aureus 5 expressing inducible ermB after 20 hrs by agar dilution method. In kind it is functional. An outline of the steps:
as §2

Test [11] deals with Streptococcus pneumoniae. Description: Antimicrobial activity against drug-susceptible Streptococcus pneumoniae DP1 Type1 after 20 hrs by agar dilution method. In kind it is functional. An outline of the steps:
as §1

Test [12] relates to Streptococcus pyogenes. Briefly: Antimicrobial activity against Streptococcus pyogenes 2 constitutively expressing ermB after 20 hrs by agar dilution method. Format: functional. An outline of the steps:
as §1

The subject of test [13] is Streptococcus pneumoniae. Briefly: Antimicrobial activity against Streptococcus pneumoniae 6 constitutively expressing ermB after 20 hrs by agar dilution method. In kind it is functional. The settings on record: Streptococcus pneumoniae, 20 h; read-out: MIC. Summed up: as §1
Test [14] has as its system Moraxella catarrhalis. Briefly: Antimicrobial activity against drug-susceptible Moraxella catarrhalis 1 after 20 hrs by agar dilution method. In kind it is functional. Summed up:
as §1

The subject of test [15] is Staphylococcus aureus. Briefly: Antimicrobial activity against Staphylococcus aureus 6 expressing inducible ermB after 20 hrs by agar dilution method. Format: functional. Summed up: as §2
The test system of test [16] is Streptococcus pneumoniae. Briefly: Antimicrobial activity against Streptococcus pneumoniae 9 expressing mefA after 20 hrs by agar dilution method. Format: functional. Summed up:
as §1

For test [17], the system named is Staphylococcus aureus. Briefly: Antimicrobial activity against Staphylococcus aureus 4 constitutively expressing ermA after 20 hrs by agar dilution method. In kind it is functional. Summed up: as §2
Test [18] relates to Streptococcus pneumoniae. Description: Antimicrobial activity against Streptococcus pneumoniae 8 expressing inducible ermB after 20 hrs by agar dilution method. Format: functional. An outline of the steps:
as §1

The subject of test [19] is Haemophilus influenzae. Briefly: Antimicrobial activity against drug-susceptible Haemophilus influenzae 4 after 20 hrs by agar dilution method. In kind it is functional. Summed up: as §1
Test [20] deals with Streptococcus pneumoniae. Briefly: Antimicrobial activity against Streptococcus pneumoniae 7 expressing inducible ermB after 20 hrs by agar dilution method. Format: functional. An outline of the steps:
as §1

The subject of test [21] is Staphylococcus aureus. Description: Antimicrobial activity against drug-susceptible Staphylococcus aureus 3 after 20 hrs by agar dilution method. Format: functional. Summed up: as §2
In test [22] the test system is Staphylococcus aureus. Description: Antimicrobial activity against drug-susceptible Staphylococcus aureus 209P JC-1 after 20 hrs by agar dilution method. In kind it is functional. An outline of the steps:
as §2

Test [23] relates to Haemophilus influenzae. Briefly: Antimicrobial activity against drug-susceptible Haemophilus influenzae 3 after 20 hrs by agar dilution method. In kind it is functional. Summed up: as §1
The subject of test [24] is Moraxella catarrhalis. Briefly: Antimicrobial activity against drug-susceptible Moraxella catarrhalis 2 after 20 hrs by agar dilution method. In kind it is functional. An outline of the steps:
as §1

In test [25] the test system is Streptococcus pneumoniae. Description: Antimicrobial activity against drug-susceptible Streptococcus pneumoniae 2 after 20 hrs by agar dilution method. In kind it is functional. Summed up: as §1
Test [26] concerns Staphylococcus aureus. Briefly: Antimicrobial activity against Staphylococcus aureus 6 expressing inducible ermC after 20 hrs by agar dilution method.
[27] abbreviates: Haemophilus influenzae, 20 h, read-out: MIC.
[28] abbreviates: Staphylococcus aureus, 20 h, read-out: MIC.
[29] abbreviates: Streptococcus pneumoniae, 20 h, read-out: MIC.
Setting [30] is: Moraxella catarrhalis, 20 h, read-out: MIC.

The structures appear in SMILES notation. ≈ marks a conversion by molar mass, not a printed value.

With `CCOC(=O)[C@H]1[C@H](C)O[C@@H](O[C@H]2[C@H](N(C)C)[C@@H](O)[C@H](O[C@H]3[C@@H](CC=O)C[C@@H](C)[C@@H](O)CN(C)CC(/C=C/Cc4cnc5ccccc5c4)CCOC(=O)C[C@@H](OC(=O)CC)[C@@H]3OC)O[C@@H]2C)C[C@@]1(C)O` (stereo in doubt; form 1), the MIC worked out at 0.13 µg/mL (≈ 0.132 µM) with Streptococcus pyogenes [1]; 32 µg/mL (≈ 32.4 µM) with Haemophilus influenzae [2] (setting [27]); 0.015 µg/mL (≈ 0.0152 µM) in the test with Streptococcus pneumoniae [3]; 0.03 µg/mL (≈ 0.0304 µM) against Streptococcus pyogenes [4]; 0.015 µg/mL (≈ 0.0152 µM) in the test on Streptococcus pneumoniae [5]; 2 µg/mL (≈ 2.03 µM) in the test with Haemophilus influenzae [6] (setting [27]). The MIC was 128 µg/mL (≈ 130 µM) in the test with Streptococcus pneumoniae [7]; 128 µg/mL (≈ 130 µM) in the test on Streptococcus pneumoniae [8]; 0.25 µg/mL (≈ 0.253 µM) with Staphylococcus aureus [9] (setting [28]); 0.13 µg/mL (≈ 0.132 µM) with Staphylococcus aureus [10] (setting [28]); below 0.008 µg/mL with Streptococcus pneumoniae [11] (setting [29]); above 128 µg/mL against Streptococcus pyogenes [12]. The MIC with Streptococcus pneumoniae [13] was 128 µg/mL (≈ 130 µM); in the test with Moraxella catarrhalis [14] (setting [30]) it was 1 µg/mL (≈ 1.01 µM); in the test with Staphylococcus aureus [15] it was 0.25 µg/mL (≈ 0.253 µM); with Streptococcus pneumoniae [16] it was 0.015 µg/mL (≈ 0.0152 µM); in the test on Staphylococcus aureus [17], above 128 µg/mL; against Streptococcus pneumoniae [18], 1 µg/mL (≈ 1.01 µM). Further, the MIC amounted to 4 µg/mL (≈ 4.06 µM) against Haemophilus influenzae [19]; 1 µg/mL (≈ 1.01 µM) against Streptococcus pneumoniae [20]; 0.13 µg/mL (≈ 0.132 µM) with Staphylococcus aureus [21] (setting [28]); 0.13 µg/mL (≈ 0.132 µM) in the test on Staphylococcus aureus [22] (Staphylococcus aureus, 209P, 20 h, read-out: MIC); 8 µg/mL (≈ 8.11 µM) in the test on Haemophilus influenzae [23] (setting [27]); 1 µg/mL (≈ 1.01 µM) with Moraxella catarrhalis [24] (setting [30]). Further, the MIC with Streptococcus pneumoniae [25] (setting [29]) came to 0.03 µg/mL (≈ 0.0304 µM).
On to `CCOC(=O)[C@H]1[C@H](C)O[C@@H](O[C@H]2[C@H](N(C)C)[C@@H](O)[C@H](O[C@H]3[C@@H](CC=O)C[C@@H](C)[C@@H](O)CN(CCCCc4ccccc4)CCC(C)NC(=O)C[C@@H](OC(=O)CC)[C@@H]3OC)O[C@@H]2C)C[C@@]1(C)OC(C)=O` (stereo in doubt; form 2), for which the MIC against Streptococcus pyogenes [1] came to 0.25 µg/mL (≈ 0.256 µM); against Haemophilus influenzae [2] it was 32 µg/mL (≈ 32.7 µM); with Streptococcus pyogenes [4], 0.06 µg/mL (≈ 0.0613 µM); against Haemophilus influenzae [6], 1 µg/mL (≈ 1.02 µM); in the test on Staphylococcus aureus [9] it was 1 µg/mL (≈ 1.02 µM); with Staphylococcus aureus [10], 0.25 µg/mL (≈ 0.256 µM). Besides, the MIC against Streptococcus pneumoniae [11] came to 0.13 µg/mL (≈ 0.133 µM); in the test on Moraxella catarrhalis [14], 0.13 µg/mL (≈ 0.133 µM); in the test with Streptococcus pneumoniae [18] it was 32 µg/mL (≈ 32.7 µM); in the test with Haemophilus influenzae [19] it was 8 µg/mL (≈ 8.18 µM); against Streptococcus pneumoniae [20], 32 µg/mL (≈ 32.7 µM); against Staphylococcus aureus [21] it was 0.25 µg/mL (≈ 0.256 µM). The MIC stood at 0.25 µg/mL (≈ 0.256 µM) against Staphylococcus aureus [22]; 8 µg/mL (≈ 8.18 µM) against Haemophilus influenzae [23]; 0.25 µg/mL (≈ 0.256 µM) against Moraxella catarrhalis [24]; 0.5 µg/mL (≈ 0.511 µM) in the test with Staphylococcus aureus [26]; 0.25 µg/mL (≈ 0.256 µM) against Streptococcus pneumoniae [25].
Turning to `CCOC(=O)[C@H]1[C@H](C)O[C@@H](O[C@H]2[C@H](N(C)C)[C@@H](O)[C@H](O[C@H]3[C@@H](CC=O)C[C@@H](C)[C@@H](O)CN(C)CC(/C=C/Cc4ccnc5ccccc45)CCOC(=O)C[C@@H](OC(=O)CC)[C@@H]3OC)O[C@@H]2C)C[C@@]1(C)O` (stereo in doubt; form 2), the MIC against Streptococcus pyogenes [1] amounted to 0.25 µg/mL (≈ 0.253 µM); against Haemophilus influenzae [2] it was 32 µg/mL (≈ 32.4 µM); in the test with Streptococcus pyogenes [4] it was 0.13 µg/mL (≈ 0.132 µM); with Streptococcus pneumoniae [5], 0.06 µg/mL (≈ 0.0608 µM); in the test on Haemophilus influenzae [6] (setting [27]) it was 4 µg/mL (≈ 4.06 µM); against Staphylococcus aureus [9], 1 µg/mL (≈ 1.01 µM). For the same compound, the MIC against Staphylococcus aureus [10] was determined as 0.25 µg/mL (≈ 0.253 µM); against Streptococcus pneumoniae [11] it was 0.03 µg/mL (≈ 0.0304 µM); in the test with Moraxella catarrhalis [14] it was 2 µg/mL (≈ 2.03 µM); in the test with Streptococcus pneumoniae [16], 0.06 µg/mL (≈ 0.0608 µM); against Streptococcus pneumoniae [18], 128 µg/mL (≈ 130 µM); in the test on Haemophilus influenzae [19], 16 µg/mL (≈ 16.2 µM). The MIC against Streptococcus pneumoniae [20] was found to be 128 µg/mL (≈ 130 µM); with Staphylococcus aureus [21], 0.25 µg/mL (≈ 0.253 µM); in the test with Staphylococcus aureus [22], 0.25 µg/mL (≈ 0.253 µM); in the test with Haemophilus influenzae [23], 16 µg/mL (≈ 16.2 µM); against Moraxella catarrhalis [24] it was 2 µg/mL (≈ 2.03 µM); with Staphylococcus aureus [26] it was 0.5 µg/mL (≈ 0.507 µM). In addition, the MIC against Streptococcus pneumoniae [25] came to 0.06 µg/mL (≈ 0.0608 µM).

These data come from ChEMBL document CHEMBL1151705, “Novel azalides derived from 16-membered macrolides. Part II: Isolation of the linear 9-formylcarboxylic acid and its sequential macrocyclization with an amino alcohol or an azidoamine” (2008).
